Assay results from ChEMBL document CHEMBL1123658, “1-(2-pyridinyl)piperazine derivatives with antianaphylactic, antibronchospastic, and mast cell stabilizing activities” (J Med Chem, 1987).

How the values were obtained:
[1] = system: Cavia porcellus; test: Antibronchospatic activity determined by histamine stimulated bronchospasm inhibition in guinea pigs after(i.v.) administration; assay type: functional, Bronchiole
In short: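 Guinea pigs, Konzett–Rössler preparation. Bronchospasm was induced with histamine. Compound was given iv (1 mL/kg) 1 min before the agonist, dissolved in saline or saline with slight excess HCl or CH3SO3H (pH 3.5–4). Three doses were tested in duplicate, chosen to give 20–90% inhibition. ID75 was read graphically from log dose–response curves.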

[2] = system: Rattus norvegicus; test: Rat PCA Test(50% inhibition of spot areas)in the female albino rats after (ip) administration in 10% aqueous acacia gum; assay type: functional; details: read-out: ID50 (the source's name)
In short: (§1)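 Female albino rats (200–250 g) received intradermal ventral injections of rat anti-egg-albumin antiserum; donors were raised with egg albumin im plus H. pertussis ip, and serum was taken at 12 days. 24 h later, compound was given ip in 10% acacia gum (10 mL/kg), 10 rats/group. Challenge 30 min later was iv 0.3% egg albumin plus 1% Evans blue. Blued areas were measured 30 min after challenge.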

[3] = In vivo toxicity in mouse after oral administration with 10% aqueous acacia gum; assay type: organism-based
In short: (§2)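 Female albino mice, 20-30 g. Compound given orally as solution or suspension in 10% aqueous acacia gum, 10 animals per dose. Deaths recorded over 7 days.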

[4] = In vivo toxic effect was determined in mouse after intraperitoneal administration with 10% aqueous acacia gum; value ranges from 0.56-0.94; assay type: toxicity, organism-based; details: ip
In short: (§3)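 Female albino mice (20-30 g), 10 animals per dose, dosed intraperitoneally with compound in solution or suspension; compounds tested as salts unless noted. Mortality was recorded over 7 days.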

[5] = system: Rattus norvegicus; test: Inhibition of mast cell degranulation was assessed in female albino rats at a dose of 32 umol/kg iv; assay type: functional
[6] = system: Rattus norvegicus; test: Rat PCA Test(50% inhibition of spot areas)in the female albino rats, using Goose and Blair method by dissolving or suspended the compound in 10% aqueous acacia gum and administered perorally.; Value ranges from (26-199); assay type: functional; details: po, read-out: ID50 (the source's name)
In short: (§4)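 Female rats (200-250 g) were passively sensitized by ventral intradermal anti-egg-albumin antiserum. This was raised in rats by intramuscular 1% egg albumin plus ip H. pertussis vaccine, with serum taken at 12 days. After 24 h, groups of 10 were dosed orally with compound or vehicle (10 mL/kg). At 60 min, iv challenge used 0.3% egg albumin with 1% Evans blue. Blued areas were measured after 30 min.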

[7] = system: Rattus norvegicus; test: Rat PCA Test(50% inhibition of spot areas)in the female albino rats after (ip) administration in 10% aqueous acacia gum; value ranges from 35-79; assay type: functional; details: read-out: ID50 (the source's name); in short: as §1
[8] = In vivo toxic effect was determined in mouse after intraperitoneal administration with 10% aqueous acacia gum; value ranges from 0.97-2.74; assay type: toxicity, organism-based; details: ip; in short: as §3
[9] = In vivo toxic effect was determined in mouse after oral administration with 10% aqueous acacia gum; value ranges from 0.97-1.87; assay type: toxicity, organism-based; in short: as §2
[10] = In vivo toxic effect was determined in mouse after intraperitoneal administration with 10% aqueous acacia gum; value ranges from 0.27-0.43; assay type: toxicity, organism-based; details: ip; in short: as §3
[11] = system: Rattus norvegicus; test: Rat PCA Test(50% inhibition of spot areas)in the female albino rats after ip administration in 10% aqueous acacia gum; Value ranges from (6-147).; details: read-out: ID50 (the source's name)
[12] = system: Rattus norvegicus; test: Inhibition of mast cell degranulation was assessed in female albino rats at a dose of 65 umol/kg iv; assay type: functional
[13] = system: Rattus norvegicus; test: Rat PCA Test(50% inhibition of spot areas)in the female albino rats after oral administration in 10% aqueous acacia gum; value ranges from 184-369; assay type: functional; details: read-out: ID50 (the source's name); in short: as §4
[14] = system: Rattus norvegicus; test: Rat PCA Test(50% inhibition of spot areas)in the female albino rats after (ip) administration in 10% aqueous acacia gum; value ranges from 99-415; assay type: functional; details: read-out: ID50 (the source's name)
In short: (§5)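 Antiserum came from female rats given 1% egg albumin in 0.9% NaCl intramuscularly plus Haemophilus pertussis vaccine (2 × 10^10 organisms) intraperitoneally, and was collected 12 days later. Recipient rats (200-250 g) got it intradermally at a ventral site. After 24 h, groups of 10 received vehicle or compound ip. At 30 min they were challenged iv with 0.3% egg albumin plus 1% Evans blue. Blued skin areas were measured 30 min later.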

[15] = In vivo toxic effect was determined in mouse after intraperitoneal administration with 10% aqueous acacia gum; value ranges from 1.82-3.42; assay type: toxicity, organism-based; details: ip; in short: as §3
[16] = system: Rattus norvegicus; test: Rat PCA Test(50% inhibition of spot areas)in the female albino rats after (ip) administration in 10% aqueous acacia gum; value ranges from 78-93; assay type: functional; details: read-out: ID50 (the source's name); in short: as §5
[17] = In vivo toxic effect was determined in mouse after intraperitoneal administration with 10% aqueous acacia gum; value ranges from 0.66-1.99; assay type: toxicity, organism-based; details: ip; in short: as §3
[18] = In vivo toxic effect was determined in mouse after oral administration with 10% aqueous acacia gum; value ranges from 0.93-1.70; assay type: toxicity, organism-based; in short: as §2
[19] = system: Rattus norvegicus; test: Rat PCA Test(50% inhibition of spot areas)in the female albino rats after oral administration in 10% aqueous acacia gum; value ranges from 119-331; assay type: functional; details: read-out: ID50 (the source's name); in short: as §4
[20] = system: Rattus norvegicus; test: Rat PCA Test(50% inhibition of spot areas)in the female albino rats after (ip) administration in 10% aqueous acacia gum; value ranges from 40-122; assay type: functional; details: read-out: ID50 (the source's name); in short: as §1
[21] = In vivo toxic effect was determined in mouse after intraperitoneal administration with 10% aqueous acacia gum; value ranges from 0.96-1.77; assay type: toxicity, organism-based; details: ip; in short: as §3
[22] = In vivo toxic effect was determined in mouse after oral administration with 10% aqueous acacia gum; value ranges from 1.72-3.90; assay type: toxicity, organism-based; in short: as §2
[23] = In vivo toxic effect was determined in mouse after intraperitoneal administration with 10% aqueous acacia gum; value ranges from 0.28-0.52; assay type: toxicity, organism-based; details: ip; in short: as §3
[24] = In vivo toxic effect was determined in mouse after oral administration with 10% aqueous acacia gum; value ranges from 0.41-0.93; assay type: toxicity, organism-based
[25] = system: Rattus norvegicus; test: Rat PCA Test(50% inhibition of spot areas)in the female albino rats after oral administration in 10% aqueous acacia gum; assay type: functional; details: read-out: ID50 (the source's name); in short: as §4
[26] = In vivo toxic effect was determined in mouse after intraperitoneal administration with 10% aqueous acacia gum; value ranges from 0.94-1.40; assay type: toxicity, organism-based; details: ip; in short: as §3
[27] = In vivo toxic effect was determined in mouse after oral administration with 10% aqueous acacia gum value ranges from 1.63-2.93; assay type: toxicity, organism-based
[28] = system: Rattus norvegicus; test: Rat PCA Test(50% inhibition of spot areas)in the female albino rats after oral administration in 10% aqueous acacia gum; value ranges from 80-141; assay type: functional; details: read-out: ID50 (the source's name); in short: as §4
[29] = system: Rattus norvegicus; test: Rat PCA Test(50% inhibition of spot areas)in the female albino rats after (ip) administration in 10% aqueous acacia gum; value ranges from 45-69; assay type: functional; details: read-out: ID50 (the source's name); in short: as §1
[30] = In vivo toxic effect was determined in mouse after intraperitoneal administration with 10% aqueous acacia gum; value ranges from 0.48-0.77; assay type: toxicity, organism-based; details: ip; in short: as §3
[31] = In vivo toxic effect was determined in mouse after oral administration with 10% aqueous acacia gum; value ranges from 1.23-1.71; assay type: toxicity, organism-based; in short: as §2
[32] = system: Rattus norvegicus; test: Inhibition of mast cell degranulation was assessed in female albino rats at a dose of 31 umol/kg iv; assay type: functional
[33] = system: Rattus norvegicus; test: Rat PCA Test(50% inhibition of spot areas)in the female albino rats after oral administration in 10% aqueous acacia gum; value ranges from 72-115; assay type: functional; details: read-out: ID50 (the source's name); in short: as §4
[34] = system: Rattus norvegicus; test: Rat PCA Test(50% inhibition of spot areas)in the female albino rats after (ip) administration in 10% aqueous acacia gum; value ranges from 11-48; assay type: functional; details: read-out: ID50 (the source's name); in short: as §1
[35] = In vivo toxic effect was determined in mouse after intraperitoneal administration with 10% aqueous acacia gum; value ranges from 0.92-1.65; assay type: toxicity, organism-based; details: ip; in short: as §3
[36] = In vivo toxic effect was determined in mouse after oral administration with 10% aqueous acacia gum; value ranges from 0.92-1.78; assay type: toxicity, organism-based; in short: as §2

Which ID75 [1] does the source give for `O=C(CCN1CCN(c2ccccn2)CC1)Nc1ccc(NC(=O)Nc2ccccc2)cc1` here?
Its ID75 is 0.31 µM/kg.

And the ED50 [2]?
The ED50 was > 225 µmol/kg.

And the LD50 [3]?
Its LD50 is > 6700 µmol/kg.

With `Cc1cc(C)c(C)c(NC(=O)CN2CCN(c3ccccn3)CC2)c1C` as the compound, how does the ID75 [1] read?
The ID75 was >23.5 µM/kg.

And the ED50 [2]?
Its ED50 is > 212 µmol/kg.

And the LD50 [4]?
The LD50 was 650 µmol/kg.

With `O=C(CCN1CCN(c2ccccn2)CC1)Nc1ccccc1` as the compound, how does the inhibition in vivo at 32 µmol/kg [5] read?
The inhibition in vivo at 32 µmol/kg was 12%.

And the ED50 [6]?
The ED50 was 72 µmol/kg.

What about the ED50 [7] of the same compound?
Its ED50 is 53 µmol/kg.

And the LD50 [8]?
The LD50 was 1160 µmol/kg.

And the LD50 [9]?
The LD50 was 1350 µmol/kg.

For `Cc1c(C)c([N+](=O)[O-])c(C)c(C)c1C(=O)NCCN1CCN(c2ccccn2)CC1.Cl.Cl`, which LD50 [10] is on record?
The LD50 was 320 µmol/kg.

What about the ED50 [11] of the same compound?
The ED50 was 30 µmol/kg.

With `Cl.Cl.NC(=O)CCN1CCN(c2ccccn2)CC1` as the compound, how does the inhibition in vivo at 65 µmol/kg [12] read?
Its inhibition in vivo at 65 µmol/kg is 23%.

And the ID75 [1]?
The ID75 was 2.47 µM/kg.

What about the ED50 [13] of the same compound?
The ED50 was 260 µmol/kg.

What about the ED50 [14] of the same compound?
Its ED50 is 203 µmol/kg.

And the LD50 [15]?
Its LD50 is 2440 µmol/kg.

With `Cl.Cl.O=C(CCN1CCN(c2ccccn2)CC1)Nc1c(Cl)cccc1Cl` as the compound, how does the ID75 [1] read?
Its ID75 is 0.4 µM/kg.

And the ED50 [16]?
Its ED50 is 85 µmol/kg.

What about the LD50 [17] of the same compound?
The LD50 was 800 µmol/kg.

What about the LD50 [18] of the same compound?
Its LD50 is 1240 µmol/kg.

What does the source list for `Cl.Cl.O=C(CCN1CCN(c2ccccn2)CC1)Nc1ccccc1Cl`?
inhibition in vivo at 32 µmol/kg [5]: 0%; ED50 [19]: 199 µmol/kg; ED50 [20]: 70 µmol/kg; LD50 [21]: 1290 µmol/kg; LD50 [22]: 2640 µmol/kg

With `Cl.Cl.N#Cc1ccc(NC(=O)CCN2CCN(c3ccccn3)CC2)cc1` as the compound, how does the ID75 [1] read?
The ID75 was 0.64 µM/kg.

What about the ED50 [2] of the same compound?
The ED50 was > 39 µmol/kg.

What about the LD50 [23] of the same compound?
The LD50 was 390 µmol/kg.

And the LD50 [24]?
Its LD50 is 620 µmol/kg.

With `CC(C)Sc1ccc(NC(=O)CCN2CCN(c3ccccn3)CC2)cc1` as the compound, how does the ID75 [1] read?
Its ID75 is 0.8 µM/kg.

And the ED50 [2]?
Its ED50 is > 120 µmol/kg.

And the ED50 [25]?
Its ED50 is > 221 µmol/kg.

And the LD50 [26]?
Its LD50 is 1140 µmol/kg.

What about the LD50 [27] of the same compound?
The LD50 was 2180 µmol/kg.

Which ID75 [1] does the source give for `COc1cccc(N2CCN(CCC(=O)Nc3ccc(N)cc3)CC2)n1.Cl.Cl` here?
Its ID75 is 0.4 µM/kg.

What about the ED50 [28] of the same compound?
Its ED50 is 106 µmol/kg.

And the ED50 [29]?
The ED50 was 56 µmol/kg.

What about the LD50 [30] of the same compound?
Its LD50 is 530 µmol/kg.

And the LD50 [31]?
The LD50 was 1600 µmol/kg.

Which inhibition in vivo at 31 µmol/kg [32] does the source give for `Nc1ccc(NC(=O)CCN2CCN(c3ccccn3)CC2)cc1` here?
The inhibition in vivo at 31 µmol/kg was 84%.

And the ID75 [1]?
Its ID75 is 0.02 µM/kg.

What about the ED50 [33] of the same compound?
The ED50 was 91 µmol/kg.

And the ED50 [34]?
Its ED50 is 23 µmol/kg.

What about the LD50 [35] of the same compound?
Its LD50 is 1110 µmol/kg.

What about the LD50 [36] of the same compound?
The LD50 was 1290 µmol/kg.
